From ChEMBL document CHEMBL4732181, “Pyrazolo[3,4-d]pyrimidine-based dual EGFR T790M/HER2 inhibitors: Design, synthesis, structure-activity relationship and biological activity as potential antitumor and anticonvulsant agents” (Eur J Med Chem, 2021)

Assays:
[1] = system: Mus musculus; experiment: Anticonvulsant activity against mouse model of LiCa/pilocarpine-induced status epilepticus assessed as delta at 20 mg/kg, po for 10 days by EEG method relative to control; format: functional; settings: time 10 day
How it was run: (§1)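 Male mice (20-30 g), five per group, dosed orally once daily for 10 days. Status epilepticus was then induced with LiCa (3 mEq/kg i.p.), atropine sulfate (1 mg/kg i.p.) 30 min before pilocarpine, and pilocarpine HCl (300 mg/kg i.p.) 2 h after LiCa. Normal controls received oral distilled water. Comparators were untreated SE, phenytoin and lamotrigine. One-way ANOVA with Tukey post-hoc; mean ± SD.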

[2] = system: Mus musculus; experiment: Anticonvulsant activity against mouse model of LiCa/pilocarpine-induced status epilepticus assessed as MDA level in brain at 20 mg/kg, po for 10 days by calorimetric method relative to control; format: functional; settings: time 10 day; how it was run: as §1
[3] = system: Mus musculus; experiment: Anticonvulsant activity against mouse model of LiCa/pilocarpine-induced status epilepticus assessed as Glutamate level in brain at 20 mg/kg, po for 10 days by ELISA relative to control; format: functional; settings: time 10 day; how it was run: as §1
[4] = system: Mus musculus; experiment: Anticonvulsant activity against mouse model of LiCa/pilocarpine-induced status epilepticus assessed as theta at 20 mg/kg, po for 10 days by EEG method relative to control; format: functional; settings: time 10 day; how it was run: as §1
[5] = system: Mus musculus; experiment: Anticonvulsant activity against mouse model of LiCa/pilocarpine-induced status epilepticus assessed as amplitude density at 20 mg/kg, po for 10 days by EEG method relative to control; format: functional; settings: time 10 day; how it was run: as §1
[6] = system: Mus musculus; experiment: Anticonvulsant activity against mouse model of LiCa/pilocarpine-induced status epilepticus assessed as total power density at 20 mg/kg, po for 10 days by EEG method relative to control; format: functional; settings: time 10 day; how it was run: as §1
[7] = system: Mus musculus; experiment: Anticonvulsant activity against mouse model of LiCa/pilocarpine-induced status epilepticus assessed as mean power frequency at 20 mg/kg, po for 10 days by EEG method relative to control; format: functional; settings: time 10 day; how it was run: as §1
[8] = system: Mus musculus; experiment: Anticonvulsant activity against mouse model of LiCa/pilocarpine-induced status epilepticus assessed as power pV2 at 20 mg/kg, po for 10 days by EEG method relative to control; format: functional; settings: time 10 day; how it was run: as §1
[9] = system: Mus musculus; experiment: Anticonvulsant activity against mouse model of LiCa/pilocarpine-induced status epilepticus assessed as GABA level in brain at 20 mg/kg, po for 10 days by ELISA relative to control; format: functional; settings: time 10 day; how it was run: as §1
[10] = system: Mus musculus; experiment: Anticonvulsant activity against mouse model of LiCa/pilocarpine-induced status epilepticus assessed as alpha at 20 mg/kg, po for 10 days by EEG method relative to control; format: functional; settings: time 10 day; how it was run: as §1
[11] = system: WI-38; experiment: Cytotoxicity against human WI-38 cells assessed as reduction in cell viability after 48 hrs by MTT assay; format: cell-based; settings: WI-38, 48 h
How it was run: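 Cells from ATCC grown in DMEM with 10% FBS, insulin and 1% penicillin-streptomycin. Plated at 1.2-1.8 × 10,000 cells/well for 24 h, then exposed to compounds in DMSO vehicle for 48 h. MTT 0.5 mg/ml added for 2 h; absorbance read at 570 nm. Experiments run in triplicate.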

[12] = system: Mus musculus; experiment: Anticonvulsant activity against mouse model of LiCa/pilocarpine-induced status epilepticus assessed as total power at 20 mg/kg, po for 10 days by EEG method relative to control; format: functional; settings: time 10 day; how it was run: as §1
[13] = system: Mus musculus; experiment: Anticonvulsant activity against mouse model of LiCa/pilocarpine-induced status epilepticus assessed as amplitude at 20 mg/kg, po for 10 days by EEG method relative to control; format: functional; settings: time 10 day; how it was run: as §1
[14] = system: Mus musculus; experiment: Anticonvulsant activity against mouse model of LiCa/pilocarpine-induced status epilepticus assessed as spectral edge frequency at 20 mg/kg, po for 10 days by EEG method relative to control; format: functional; settings: time 10 day; how it was run: as §1
[15] = system: Mus musculus; experiment: Anticonvulsant activity against mouse model of LiCa/pilocarpine-induced status epilepticus assessed as GSH level in brain at 20 mg/kg, po for 10 days by calorimetric method relative to control; format: functional; settings: time 10 day; how it was run: as §1

Row | Compound | Activity [1] | Activity [2] | Activity [3] | Activity [4] | Activity [5] | Activity [6] | Activity [7] | Activity [8] | Activity [9] | Activity [10] | IC50 [11] | Activity [12] | Activity [13] | Activity [14] | Activity [15]
1 | COc1ccc(/C=C2/N=C(c3ccc(C)cc3)N(C(=O)Cc3nc4c(c(C)nn4-c4ccccc4)c(=O)[nH]3)NC2=O)cc1 | 362.78% | -69.49% | -50.42% | 27.12% | 82.98% | 264.63% | -33% | 218.96% | 71.88% | 0.71% | 18.6 nM | 33.82% | 80.44% | -26.44% | 50.67%
2 | Cc1ccc(C2=N/C(=C/c3ccccc3)C(=O)NN2C(=O)Cc2nc3c(c(C)nn3-c3ccccc3)c(=O)[nH]2)cc1 | 366.41% | -69.74% | -82.89% | 11.83% | 110.33% | 302.31% | -46.23% | 243.46% | 91.22% | -5.99% | 85.6 nM | 23.32% | 90.67% | -29% | 188.85%
3 | Cc1nn(-c2ccccc2)c2nc(C(=O)N3NC(=O)/C(=C/c4ccccc4)N=C3c3ccccc3)[nH]c(=O)c12 | 314.32% | -72.13% | -58.33% | 28.9% | 78.42% | 229.32% | -30.24% | 138.76% | 61.71% | 12.39% | 49.5 nM | 13.12% | 67.11% | -16.31% | 154.11%
4 | COc1ccc(/C=C2/N=C(c3ccccc3)N(C(=O)Cc3nc4c(c(C)nn4-c4ccccc4)c(=O)[nH]3)NC2=O)cc1 | 266.63% | -66.91% | -75.98% | 24.43% | 47.72% | 215.63% | -39.36% | 167.62% | 104.31% | 2.55% | 17.2 nM | 16.62% | 66.22% | -21.87% | 136.46%
5 | Cc1ccc(C2=N/C(=C\c3ccccc3)C(=O)NN2C(=O)c2nc3c(c(C)nn3-c3ccccc3)c(=O)[nH]2)cc1 | 241.85% | -66.18% | -72.91% | 32.01% | 36.17% | 210.16% | -37.93% | 143.79% | 59.73% | 9.13% | 24.5 nM | 15.45% | 62.22% | -22.26% | 173.91%
6 | Cc1nn(-c2ccccc2)c2nc(C(=O)N3NC(=O)/C(=C/c4ccc(Cl)cc4)N=C3c3ccc(Cl)cc3)[nH]c(=O)c12 | 313.77% | -63.24% | -57.79% | 41.15% | 54.1% | 233.86% | -37.61% | 225.84% | 74.49% | 4.62% | 19.3 nM | 37.32% | 89.78% | -21.45% | 144.08%
7 | COc1ccc(/C=C2\N=C(c3ccccc3)N(C(=O)c3nc4c(c(C)nn4-c4ccccc4)c(=O)[nH]3)NC2=O)cc1 | 368.94% | -54.04% | -76.21% | 29.32% | 88.15% | 265.27% | -48.49% | 230.03% | 68.66% | -5.51% | 97.7 nM | 30.61% | 99.56% | -25.28% | 141.33%
8 | Cc1nn(-c2ccccc2)c2nc(C(=O)N3NC(=O)/C(=C/c4ccccc4)N=C3c3ccc(Cl)cc3)[nH]c(=O)c12 | 254.07% | -55.28% | -39.91% | 16.08% | 76.29% | 200.5% | -22.83% | 133.56% | 89.37% | 27.21% | 55 nM | 10.2% | 54.67% | -13.59% | 80.37%
9 | O=C1NC(=O)C(c2ccccc2)(c2ccccc2)N1 [PHENYTOIN] | 485.9% | -56.88% | -81.35% | 19.76% | 175.08% | 381.63% | -58.54% | 332.89% | 92.87% | -14.82% |  | 51.6% | 158.67% | -38.74% | 156.39%
10 | COc1ccc(/C=C2\N=C(c3ccc(Cl)cc3)N(C(=O)c3nc4c(c(C)nn4-c4ccccc4)c(=O)[nH]3)NC2=O)cc1 | 330.62% | -67.54% | -66.54% | 20.25% | 46.81% | 245.46% | -40.42% | 190.77% | 87.03% | -4.74% | 25 nM | 14.87% | 71.11% | -22.51% | 150.97%
